The list is not random: actives were taken first. Their share in the collection is about 1.6%.
LEDGF integ inh: blocks HIV-1 LEDGF/p75-dependent DNA integration. hit rate 0.64% among 370,000. AID 743269. TR-FRET IN-LEDGF/p75 DNA integration, Eu/Cy5. inhibition, % at 3.7 µM;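 active means inhibition above the screen-wide mean plus 3 SD, cut at about 13% in these data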;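 further: signal is the Cy5 over europium emission ratio at 671 and 618 nm; 0% = plate median of compound wells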
TDP2 inh: TDP2 (human) inhibition, absorbance primary screen; inhibition, % at 12.8 µM; O95551; hit rate 0.34% among 370,000; recombinant TDP2, T5PNP hydrolysis, p-nitrophenol absorbance 415 nm;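 active means inhibition above the mean of all tested compounds plus 3 SD, set per campaign, cut at about 25% in these data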;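 further: 0% = DMSO with enzyme and 100% = buffer with substrate but no TDP2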
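Evaluation: % inhibition relative to enzyme-containing and enzyme-free wells. Material: recombinant human TDP2. Benchmarks: enzyme-free and DMSO wells. Timing: enzyme reaction with compound for 2 h at 37 °C. Compound dosing: 12.8 µM only. Measured by: p-Nitrophenol epi absorbance. Reagent: T5PNP substrate at 5 mM, a TopII-DNA adduct mimic. Replication: single well per compound.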
UHRF1 binding: blocks human UHRF1 binding to methylated DNA; UHRF1 binding to methylated oligo, TR-FRET; inhibition, % at 4.4 µM; hit rate 0.75% among 370,000; in the data active means inhibition above about 21%;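 further: UHRF1 SRA domain binding a hemimethylated CpG hairpin DNA probe; 0% = median of test compound wells and 100% = reference inhibitor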
Target sequence (Q96T88 whole entry, looked up, the tested form may be a part): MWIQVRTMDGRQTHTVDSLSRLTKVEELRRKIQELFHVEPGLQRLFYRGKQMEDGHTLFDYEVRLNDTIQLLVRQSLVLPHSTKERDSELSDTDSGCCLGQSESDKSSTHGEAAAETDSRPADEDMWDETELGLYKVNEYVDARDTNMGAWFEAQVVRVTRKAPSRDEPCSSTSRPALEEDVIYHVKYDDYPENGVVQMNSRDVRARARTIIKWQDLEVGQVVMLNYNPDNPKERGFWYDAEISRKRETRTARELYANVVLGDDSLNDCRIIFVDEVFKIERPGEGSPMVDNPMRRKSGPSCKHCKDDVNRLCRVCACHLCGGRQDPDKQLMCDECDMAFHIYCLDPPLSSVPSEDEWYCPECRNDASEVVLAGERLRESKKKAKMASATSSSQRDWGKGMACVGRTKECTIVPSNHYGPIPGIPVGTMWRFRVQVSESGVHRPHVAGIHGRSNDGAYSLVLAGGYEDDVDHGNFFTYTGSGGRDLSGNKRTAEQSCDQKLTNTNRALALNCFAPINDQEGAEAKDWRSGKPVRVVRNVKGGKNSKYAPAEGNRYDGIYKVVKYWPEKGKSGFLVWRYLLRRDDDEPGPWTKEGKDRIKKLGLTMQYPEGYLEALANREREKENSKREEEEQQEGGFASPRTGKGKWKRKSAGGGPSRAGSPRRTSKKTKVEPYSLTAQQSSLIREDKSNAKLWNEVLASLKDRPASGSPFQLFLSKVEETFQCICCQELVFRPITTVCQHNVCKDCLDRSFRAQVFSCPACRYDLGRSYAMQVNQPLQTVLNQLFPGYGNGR
MBD2 DNA inh: inhibitors of human MBD2 binding to methylated oligonucleotide. Q9UBB5. inhibition, % at 4.4 µM. hit rate 0.31% among 370,000. TR-FRET; in the data active means inhibition above about 13%
TDP2 confirm: human TDP2 inhibition, confirmation; shares compounds with TDP2 inh; recombinant human TDP2, absorbance read-out; inhibition, % at 12.8 µM; hit rate 22% among 1,100; in the data active means inhibition above about 25%;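 further: 0% = vehicle with enzyme and 100% = no enzyme buffer only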
IN multimer up: counter-screen for LEDGF/p75 integration inhibitors: HIV-1 integrase multimerization activators; shares compounds with LEDGF integ inh; TR-FRET HIV-1 integrase multimerization, biochemical; activation, % at 7.7 µM; hit rate 17% among 2,000; AID 1053131; in the data active means activation above about 8.9%
TRFRET interf: optically interferes with TR-FRET readout in LEDGF counter-screen. shares compounds with LEDGF integ inh. TR-FRET optical interference counterscreen, HIV-1 IN multimerization. inhibition, % at 7.7 µM. 2,000 tested, under 10 active. AID 1053135;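 active means inhibition above the mean over all tested compounds plus 3 SD, which no compound reached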;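 further: 0% = integrase with antibodies and DMSO and 100% = antibodies without integrase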
LEDGF integ conf: LEDGF/p75-dependent HIV-1 integration inhibition, confirmation | hit rate 36% among 2,000 | inhibition, % at 3.7 µM | TR-FRET LEDGF/p75-dependent HIV-1 integration, biochemical | AID 1053136 | shares compounds with LEDGF integ inh; in the data active means inhibition above about 14%
Active calls of the source: *; . = not tested or not shown.

SMILES	LEDGF integ inh	TDP2 inh	UHRF1 binding	MBD2 DNA inh	TDP2 confirm	IN multimer up	TRFRET interf	LEDGF integ conf
N#Cc1ccc(Cn2ccc3ccc(-c4ccc5ccn(C(=O)C6CCCCC6)c5c4)cc32)cc1	-1.6	6.5	1.3	0.2	.	.	.	.
COc1cc(-c2[nH]nc3c2C(c2ccco2)C(C#N)=C(N)O3)cc(OC)c1OC (configuration not stated)	15.9*	42.5*	6.1	0.6	8.8	1.8	-9.0	7.6
CCC(COC)Oc1cc(NCc2ccccc2)c2ncn(C(C)C)c2c1 (configuration not stated)	26.5*	60.9*	3.6	-12.8	34.5*	0.2	-0.8	29.6*
CCOC(=O)COc1ccc2c(C#N)c3ccccn3c2c1	-4.3	0.7	5.2	5.0	.	.	.	.
CCCn1c(NC(=O)c2ccccc2)nc(Cc2ccccc2)c1-c1ccc(OC)cc1	12.6	-3.8	-0.2	4.7	.	.	.	.
O=C(COC(=O)c1ccccc1Cl)NCc1ccco1	2.8	1.3	7.8	10.0	.	.	.	.
C(=Nc1ccc(N2CCOCC2)cc1)c1c[nH]c2ccccc12	22.9*	14.8	-1.8	-8.2	.	-0.6	3.1	7.4
COC(=O)[C@]12C[C@H](CC(=O)N3CCCC3)C(=O)N(Cc3ccc4c(c3)OCO4)C1=C[C@H](COCc1ccccc1)O[C@@H]2C	0.0	-1.0	1.2	6.6	.	.	.	.
COc1ccc2c(c1)Cc1sc(NC(C)=O)nc1-2	14.7*	49.2*	-11.8	-13.3	29.3*	6.1	-21.8	26.9*
CN1CCN(C2=C(NS(=O)(=O)c3cccs3)C(=O)c3ccccc3C2=O)CC1	1.8	19.6	-12.2	-17.1	.	.	.	.
Cc1ccc(NC(=O)C2CCCN(c3nnc(-n4cccc4)s3)C2)c(C)c1 (configuration not stated)	-0.6	7.3	-0.4	1.3	.	.	.	.
Cc1cccc(/C=N/NC(=O)C(C)Nc2cccc3ccccc23)n1 (configuration not stated)	31.8*	67.2*	3.0	0.0	23.9	2.4	-12.1	-7.2
CCOC(=O)C1(C)C=C(Nc2ccc(O)cc2)C(=O)N1c1ccc(O)cc1 (configuration not stated)	14.3*	27.9*	5.3	-5.6	17.4	7.6	-38.5	-6.2
COc1cccc(=O)c2c(C)n(CC(=O)c3ccccc3)c(C)c12	51.1*	-1.1	17.5	11.2	.	4.2	-14.6	6.8
Cc1cc2c(NC(=O)Nc3ccccc3)cccc2nn1	-1.4	24.1	-6.0	-5.8	.	.	.	.
C[N+]1=C2N[C@@H](c3ccccc3)CC(=O)N2/C(=C\c2ccccc2)[C@@H]1Cc1ccccc1	7.0	7.8	11.8	3.1	.	.	.	.
O=S(=O)(Nc1cc(Sc2cccc3cccnc23)c(O)c2ccccc12)c1ccccc1	17.1*	32.5*	-31.3	-23.5	6.7	0.1	-0.7	-11.0
O=[N+]([O-])c1c(Nc2ccccn2)cc(Cl)c2nonc12	69.9*	87.4*	9.2	-5.1	47.1*	2.1	-7.3	40.3*
Oc1cc(NCCN2CCOCC2)cc2cccnc12	36.9*	31.5*	3.9	-0.2	12.9	-2.8	10.0	42.4*
CC1CCN(c2ccc(/C=N\Nc3nncn3N)cc2[N+](=O)[O-])CC1	46.8*	79.5*	3.8	-6.3	2.0	2.2	-7.5	-15.3
O=C(O)CSc1cc(NS(=O)(=O)c2cccc([N+](=O)[O-])c2)c2ccccc2c1O	16.0*	62.9*	2.4	-9.2	70.1*	4.2	-15.1	63.0*
COc1ccc(-c2csc3nc(-c4ccc(C)cc4)oc(=O)c23)cc1OC	2.4	-3.4	-0.7	-5.5	.	.	.	.
O=C1c2ccccc2C(=O)N1Nc1ccccc1	2.2	0.2	1.1	4.3	.	.	.	.
Cc1cc2cc(C#N)c(NCCNC(=S)NCCCN3CCOCC3)nc2cc1C	-2.6	-8.0	-2.8	-0.9	.	.	.	.
O=c1[nH]c(Nc2ccccc2Cl)cc2ccccc12	30.0*	71.4*	9.3	-4.1	42.6*	1.1	-3.8	29.6*
SMILES	LEDGF integ inh	TDP2 inh	UHRF1 binding	MBD2 DNA inh	TDP2 confirm	IN multimer up	TRFRET interf	LEDGF integ conf
C[n+]1cccc2c(Br)ccc([O-])c21	44.5*	70.7*	5.5	-8.1	37.4*	3.7	-12.9	60.7*
COc1cc(-c2[nH]nc3c2C(c2ccoc2)C(C#N)=C(N)O3)cc(OC)c1OC (configuration not stated)	2.6	22.9	-6.5	-7.6	.	.	.	.
CC(C)=CCC1=C(OCC(=O)O)C(=O)c2ccccc2C1=O	25.1*	47.3*	12.3	-2.5	66.6*	3.5	-12.4	56.5*
Cc1nnc(N/N=C\c2ccc(-c3ccccc3[N+](=O)[O-])o2)n1N	42.7*	77.6*	4.3	-2.3	20.4	4.0	-14.2	-5.3
CC(=O)NC1C(=O)N(CCN2CCOCC2)c2ccc(Br)cc21 (configuration not stated)	15.9*	44.1*	-3.4	-3.1	36.2*	0.4	-1.5	37.5*
O=C(Nn1cnnc1)c1ccc([N+](=O)[O-])cc1Cl	0.1	-23.3	5.9	-1.1	.	.	.	.
CCOc1ccc(S(=O)(=O)Nc2cc(SCC(=O)O)c(O)c3ccccc23)cc1	24.6*	65.9*	-6.5	-3.8	55.5*	2.0	-7.5	43.1*
O=C(NC1=C(NC2CCS(=O)(=O)C2)C(=O)c2ccccc2C1=O)c1ccccc1 (configuration not stated)	24.8*	27.9*	10.1	-6.0	36.5*	1.2	-4.3	41.5*
COc1cccc(N2CCN(C(=O)CCn3nnc4ccccc43)CC2)c1	3.6	1.0	0.8	-1.8	.	.	.	.
COc1cccc(NC(=O)C2CCCN2C(=O)NC2CCC(C)CC2)c1 (configuration not stated)	-3.2	6.8	-1.8	-3.8	.	.	.	.
COc1ccc(S[C@]2(C(=O)N3CCN(c4ncccn4)CC3)CC(=O)N(C(=O)Nc3ccc(C)c(Cl)c3)[C@@H]2c2ccc(OC)cc2)cc1	-1.0	-5.6	-0.9	-4.8	.	.	.	.
COc1ccc(N2CCN(CCCNC(=O)COc3ccc(F)cc3)CC2)cc1	-1.1	3.3	0.3	-3.5	.	.	.	.
NC1=C(Cl)C(=O)c2ccc(S(N)(=O)=O)cc2C1=O	29.2*	76.0*	-6.1	-23.1	73.7*	11.9*	-42.3	76.0*
O=C(OC12CCCN(C1)/C(=C/c1ccncc1)C2)C1CCCCC1 (configuration not stated)	-3.7	-0.5	-3.3	0.5	.	.	.	.
COc1cc(CCNC2=CC(=O)c3ncccc3C2=O)ccc1O	28.8*	28.9*	-13.6	-21.9	34.9*	4.6	-16.3	60.0*

Compound activity deposited in PubChem BioAssay by The Scripps Research Institute Molecular Screening Center.
